In brackets after ≈: the same amount, converted by molar mass. Activity calls are given as the source filed them. The rule behind the calls is not given here.
How the values were obtained:
[1] = tested on: Escherichia coli; test: Antimicrobial activity against Escherichia coli imp 389 after 18 to 20 hrs by standard broth microdilution method; assay type: functional
How it was run: (§1)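 Broth microdilution in polystyrene plates. Each well held 0.1 mL of broth medium with drug at 0.03–128 μg/mL and received 5 μL of overnight broth culture adjusted to 1 × 10⁷ to 5 × 10⁷ CFU/ml. Plates were incubated 18–20 h at 37 °C. MIC was the lowest concentration with no visible turbidity. Strains came from a laboratory collection.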

[2] = tested on: Bacillus subtilis; test: Antimicrobial activity against Bacillus subtilis PY79 after 18 to 20 hrs by standard broth microdilution method; assay type: functional; how it was run: as §1
[3] = tested on: Enterococcus faecium; test: Antimicrobial activity against vancomycin-resistant Enterococcus faecium 379 after 18 to 20 hrs by standard broth microdilution method; assay type: functional
How it was run: (§2)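 Broth microdilution: 5 μL overnight culture (1 × 10⁷ to 5 × 10⁷ CFU/ml) added to 0.1 mL broth containing drug at 0.03–128 μg/mL. Incubated 18–20 h at 37 °C. MIC = lowest concentration preventing visual turbidity. Strains from an in-house laboratory collection.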

[4] = tested on: Staphylococcus aureus; test: Antimicrobial activity against Staphylococcus aureus 375 after 18 to 20 hrs by standard broth microdilution method; assay type: functional; how it was run: as §1
[5] = tested on: Staphylococcus aureus; test: Antimicrobial activity against methicillin-resistant Staphylococcus aureus 310 after 18 to 20 hrs by standard broth microdilution method; assay type: functional; how it was run: as §2
[6] = tested on: Staphylococcus aureus; test: Antimicrobial activity against Staphylococcus aureus Smith infected in CD1 mouse after 7 days; assay type: functional; details: 168 h
How it was run: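 Female CD-1 mice (20 ± 2 g) infected intraperitoneally with bacteria in broth or ~5% mucin, inoculum lethal to 95–100% of untreated mice within 48 h. Single dose given 0.5 h post-infection. Seven-day survival from three or four tests (five dose levels, five mice per level) pooled; ED50 by probit analysis.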

[7] = tested on: Staphylococcus aureus; test: Antimicrobial activity against Staphylococcus aureus Smith infected in CD1 mouse at 64 mg/kg after 7 days; assay type: functional, organism-based; set-up: dose 64 mg/kg
How it was run: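 Female CD-1 mice weighing 20 ± 2 g were infected intraperitoneally with bacteria suspended in broth or in about 5% mucin, at an inoculum lethal to 95–100% of untreated mice within 48 h. A single drug dose was given 0.5 h after infection. Survival was scored at day 7, using five animals per dose level and three or four separate tests pooled.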

SMILES | MIC [1] | MIC [2] | MIC [3] | MIC [4] | MIC [5] | ED50 [6] | ED50 [7]
CC1(C)S[C@@H]2[C@H](NC(=O)Cc3ccccc3)C(=O)N2[C@H]1C(=O)O [PENICILLIN G] | 2 µg/mL (≈ 5.98 µM) | 8 µg/mL (≈ 23.9 µM) | 128 µg/mL (≈ 383 µM) | 0.06 µg/mL (≈ 0.179 µM) | 128 µg/mL (≈ 383 µM) |  | 
CN[C@H](CC(C)C)C(=O)N[C@H]1C(=O)N[C@@H](CC(N)=O)C(=O)N[C@H]2C(=O)N[C@H]3C(=O)N[C@H](C(=O)N[C@H](C(=O)O)c4cc(O)cc(O)c4-c4cc3ccc4O)[C@H](O)c3ccc(c(Cl)c3)Oc3cc2cc(c3O[C@@H]2O[C@H](CO)[C@@H](O)[C@H](O)[C@H]2O[C@H]2C[C@](C)(N)[C@H](O)[C@H](C)O2)Oc2ccc(cc2Cl)[C@H]1O [VANCOMYCIN] |  |  |  |  |  | 1 mg/kg | 
CC(C)=CCC[C@@H](C)[C@H]1C[C@H](O)[C@@]2(C)[C@@H]3CC[C@H]4[C@](C)(C(=O)O)[C@@H](O)C[C@H](O)[C@@]45C[C@@]35CC[C@]12C | > 128 µg/mL | 64 µg/mL (≈ 131 µM) | 32 µg/mL (≈ 65.5 µM) | 32 µg/mL (≈ 65.5 µM) | 128 µg/mL (≈ 262 µM) |  | 
C=C(CC[C@@H](C)[C@H]1[C@@H](O)C[C@@]2(C)[C@@H]3[C@@H](O)C[C@H]4[C@](C)(C(=O)O)[C@@H](O)CC[C@@]45C[C@@]35CC[C@]12C)C(C)C | > 128 µg/mL | 16 µg/mL (≈ 31.8 µM) | 8 µg/mL (≈ 15.9 µM) | 16 µg/mL (≈ 31.8 µM) | > 128 µg/mL |  | inactive
CC(C)=CCC[C@@H](C)[C@H]1[C@H](O)C[C@@]2(C)[C@@H]3CC[C@H]4[C@](C)(C(=O)O)[C@@H](O)C[C@H](O)[C@@]45C[C@@]35CC[C@]12C | 64 µg/mL (≈ 131 µM) | 32 µg/mL (≈ 65.5 µM) | 8 µg/mL (≈ 16.4 µM) | 32 µg/mL (≈ 65.5 µM) | 64 µg/mL (≈ 131 µM) |  | 
